Screening results: PubChem, Broad Institute
YB-1 expr inh = inhibitors of YB-1 gene expression, primary screen, cell-based, fluorescence. 0.37% of 30,000 active. delta delta Cp (YB-1 minus CDIP) (no concentration beside the values). U2OS, qRT-PCR YB-1 vs CDIP delta delta Cp, 16 h; stronger effect = higher value; zero = DMSO, each unit about twofold;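 active = delta delta Cp rounded down to an integer at or above 3, about 3 SD of DMSO wells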;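 note: higher means less YB-1 transcript or more CDIP transcript relative to DMSO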
INS-1E ATP HTS = protection of INS-1E cells from cytokine death, primary screen, ATP luminescence, single point; protection from cytokine-induced ATP loss, % at 10 µM; AID 488910, 2010; 0.1% of 20,000 active; INS-1E cytokine-induced death, 48 h; normalised: neutral wells 0, positive control 100;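 active = mean replicate protection from cytokine-induced ATP loss at least 50% and at least 75% of replicates each reaching 50%; inconclusive = meets only one of the two criteria, mean or replicate share; inactive = fails both the mean and replicate share criteria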
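Assay system: INS-1E rat cells / Quantity: 8000 cells per well / Medium: RPMI without phenol red, 5% FBS / Probe or stimulus: three-cytokine cocktail (IFN-γ, TNF-α, IL-1β) / Dosing: one compound concentration, pin transfer / Timing: 48 h co-treatment, 10 min post-lysis read / Technique: CellTiter-Glo luminescence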
T cruzi intra = inhibitors of intracellular Trypanosoma cruzi, primary screen, cell-based, plate reader, single point, set 2; intracellular Trypanosoma cruzi in host cells; activity score (inhibition), % at 5.01 µM; 4.9% of 22,000 active; in the data active = activity score above about 55%; inconclusive = no clear call, values can overlap the other calls;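 note: parasites and compound incubated about four days before reading; 0% = median of neutral control wells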
The depositor's hits bear a star; ? = inconclusive; . = no result given. This excerpt belongs to a sample that is enriched for hits.

SMILES	YB-1 expr inh	INS-1E ATP HTS	T cruzi intra
Cc1ccc(S(=O)(=O)N(C)C[C@@H]2Oc3ccc(NC(=O)C4CCCCC4)cc3CC(=O)N([C@H](C)CO)C[C@@H]2C)cc1	0.19	5	6
COc1ccc(S(=O)(=O)Nc2ccc3c(c2)C(=O)N([C@@H](C)CO)C[C@H](C)[C@@H](CN(C)S(C)(=O)=O)O3)cc1	-0.14	-1	-7
Cc1noc(C)c1NC(=O)Nc1ccc2c(c1)C(=O)N([C@H](C)CO)C[C@H](C)[C@H](CN(C)Cc1ccccc1)O2	-0.64	.	3
COc1ccc(NC(=O)Nc2ccc3c(c2)CC(=O)N([C@@H](C)CO)C[C@H](C)[C@H](CN(C)Cc2ccc(-c4ccccc4)cc2)O3)cc1	0.29	-65	71*
C[C@H](CO)N1C[C@H](C)[C@H](CN(C)C(=O)Nc2ccc(F)cc2)Oc2ccc(NS(=O)(=O)c3ccccc3)cc2CC1=O	-0.2	15	3
C[C@H](CO)N1C[C@H](C)[C@H](CN(C)C(=O)Nc2ccc(C(F)(F)F)cc2)Oc2ccc(NS(=O)(=O)c3ccc(Cl)cc3)cc2C1=O	-0.18	-8	-1
C[C@@H]1CCCCO[C@@H](CN(C)Cc2ccc(C(=O)Nc3ccccc3N)cc2)[C@@H](C)CN([C@H](C)CO)C(=O)c2cc(NS(=O)(=O)c3ccc(Cl)cc3)ccc2O1	0.11	-5	78*
C[C@@H]1CN([C@@H](C)CO)C(=O)CCCn2cc(nn2)CO[C@H]1CN(C)Cc1ccc2c(c1)OCCO2	0.12	.	-46
Cc1ccc(S(=O)(=O)N(C)C[C@H]2Oc3ccc(NS(=O)(=O)c4cn(C)cn4)cc3C(=O)N([C@H](C)CO)C[C@@H]2C)cc1	-0.2	3	-7
Cc1ccc(S(=O)(=O)N(C)C[C@@H]2Oc3ccc(NC(=O)Nc4cccc5ccccc45)cc3CC(=O)N([C@@H](C)CO)C[C@@H]2C)cc1	0.48	-15	-6
C[C@@H]1CN([C@H](C)CO)C(=O)Cc2cc(N(C)C)ccc2O[C@@H]1CN(C)Cc1ccc(C(=O)Nc2ccccc2N)cc1	0.094	-14	63*
Cc1ccc(S(=O)(=O)Nc2ccc3c(c2)C(=O)N([C@@H](C)CO)C[C@H](C)[C@@H](CN(C)Cc2ccc(C(F)(F)F)cc2)O3)cc1	-0.052	.	65*
C[C@H](CO)N1C[C@H](C)[C@H](CN(C)Cc2ccc3c(c2)OCO3)Oc2ccc(NS(C)(=O)=O)cc2CC1=O	-0.082	10	-1
Cc1ccc(S(=O)(=O)Nc2ccc3c(c2)CC(=O)N([C@@H](C)CO)C[C@@H](C)[C@@H](CN(C)Cc2ccc4c(c2)OCO4)O3)cc1	-0.28	-3	27
CN(C)CCCOc1ccc(/C=N/NC(=O)CCCCC(=O)NO)cc1	0.5	-8	30
C[C@H](CO)N1C[C@H](C)[C@H](CN(C)Cc2ccc(C(=O)Nc3ccccc3N)cc2)Oc2c(NC(=O)Nc3ccc(C(F)(F)F)cc3)cccc2C1=O	-1.1	-18	61*
C[C@H]1CN([C@@H](C)CO)C(=O)Cc2cc(N(C)C)ccc2O[C@@H]1CN(C)Cc1ccc(Cl)c(Cl)c1	0.043	-8	72*
C[C@H]1CN([C@@H](C)CO)C(=O)c2cccc(NS(=O)(=O)c3ccc(F)cc3)c2O[C@@H]1CN(C)Cc1ccc(C(F)(F)F)cc1	-0.3	-2	3
C[C@@H]1CN([C@H](C)CO)C(=O)Cc2cc(NC(=O)C3CCCCC3)ccc2O[C@H]1CN(C)Cc1ccc(Cl)c(Cl)c1	-0.29	-31	50
C[C@H](CO)N1C[C@H](C)[C@H](CN(C)CC2CC2)Oc2c(NC(=O)CCCCCC(=O)Nc3ccccc3N)cccc2C1=O	0.0028	9	10
C[C@@H]1CCCCO[C@H](CN(C)Cc2ccc(C(F)(F)F)cc2)[C@@H](C)CN([C@H](C)CO)C(=O)c2cc(NC(=O)Nc3ccc(C(F)(F)F)cc3)ccc2O1	0.099	-38	71*
C=C1C(=O)O[C@H]2C1[C@H](OC(=O)/C(C)=C/CO)C/C(C)=C\CC[C@@]1(C)OC21 (stereo not given in full)	0.13	.	.
O=S(=O)(N[C@@H]1CCCN(Cc2cccc(OCCO)c2)C1)c1cccc(F)c1	0.24	.	.
C[C@@H]1CN([C@H](C)CO)C(=O)Cc2cc(NS(=O)(=O)c3ccccc3)ccc2O[C@H]1CN(C)C(=O)Nc1ccc(F)cc1	0.45	6	-9
C[C@@H]1CCCCO[C@H](CN(C)C(=O)C2CCCCC2)[C@@H](C)CN([C@H](C)CO)C(=O)c2cc(NC(=O)Nc3ccccc3)ccc2O1	0.17	2	-7
SMILES	YB-1 expr inh	INS-1E ATP HTS	T cruzi intra
C[C@@H]1CN([C@@H](C)CO)C(=O)Cc2cc(NS(=O)(=O)c3ccc(F)cc3)ccc2O[C@@H]1CN(C)Cc1ccc2c(c1)OCO2	0.33	-1	9
C[C@@H]1CN([C@H](C)CO)C(=O)c2cc(NC(=O)CCN3CCOCC3)ccc2O[C@H]1CN(C)S(=O)(=O)c1ccccc1	20*	5	3
CC(C)NC(=O)N(C)C[C@@H]1Oc2ccc(NC(=O)C3CC3)cc2CC(=O)N([C@H](C)CO)C[C@H]1C	0.079	9	-22
C[C@H](CO)N1C[C@H](C)[C@H](CN(C)Cc2ccc3c(c2)OCO3)Oc2c(NC(=O)Nc3ccc(C(F)(F)F)cc3)cccc2C1=O	-0.099	-51	62*
O=C(O)CCC(=O)Nc1ccc(Cc2ccncc2)cc1	8.6*	.	.
COc1ccc(S(=O)(=O)N(C)C[C@@H]2Oc3ccc(NS(=O)(=O)c4ccc(C)cc4)cc3CC(=O)N([C@@H](C)CO)C[C@@H]2C)cc1	-0.05	9	-4
C[C@H]1CN([C@@H](C)CO)C(=O)c2cccc(NC(=O)Nc3ccc(C(F)(F)F)cc3)c2O[C@@H]1CN(C)Cc1ccc(Cl)c(Cl)c1	-0.012	-27	77*
CC(C(=O)O)c1ccc(C(=O)c2cccs2)cc1 (stereo not given)	6.9*	.	.
C[C@@H]1CN([C@H](C)CO)C(=O)Cc2cc(N(C)C)ccc2O[C@@H]1CN(C)Cc1ccc2c(c1)OCO2	0.33	-7	-23
COc1ccc(NC(=O)Nc2cccc3c2O[C@@H](CN(C)Cc2ccc(Cl)c(Cl)c2)[C@@H](C)CN([C@@H](C)CO)C3=O)cc1	-0.062	-3	-18
C[C@H]1CN([C@@H](C)CO)C(=O)c2cccc(NC(=O)c3ccncc3)c2O[C@H]1CN(C)Cc1ccncc1	-0.43	11	-18
